From ChEMBL document CHEMBL4138242, “Synthesis and antibacterial evaluation of novel cationic chalcone derivatives possessing broad spectrum antibacterial activity” (Eur J Med Chem, 2018)
Activity calls are given as the source filed them. The rule behind the calls is not given here.

Experiments:
[1] = test system: Staphylococcus aureus; assay: Antibacterial activity against Staphylococcus aureus ATCC 29213 after 16 to 20 hrs by broth microdilution method; type: functional
Procedure, shortened: (§1)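 Broth microdilution per CLSI. Bacteria grown 4-6 h (about 10⁸ CFU/mL), then diluted to about 10⁶ CFU/mL. Medium: Mueller-Hinton broth, except Luria-Bertani broth for E. coli. Compounds in sterile water, twofold series 256-0.5 µg/mL, mixed 1:1 with inoculum, 37 °C for 16-20 h. MIC is the lowest concentration without visible growth. Duplicate wells; experiment repeated at least twice.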

[2] = test system: Enterococcus faecalis; assay: Antibacterial activity against Enterococcus faecalis ATCC 29212 after 16 to 20 hrs by broth microdilution method; type: functional; procedure, shortened: as §1
[3] = test system: Escherichia coli; assay: Antibacterial activity against Escherichia coli ATCC 25922 after 16 to 20 hrs by broth microdilution method; type: functional; procedure, shortened: as §1
[4] = test system: Salmonella enterica; assay: Antibacterial activity against Salmonella enterica ATCC 13076 after 16 to 20 hrs by broth microdilution method; type: functional; procedure, shortened: as §1
[5] = Hemolytic activity in sheep RBC after 1 hr; type: ADME, cell-based, Ovis aries, Erythrocyte; conditions: sheep red blood cells (erythrocytes)
Procedure, shortened: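 Sheep red blood cells (150 µL suspension) mixed with 50 µL of compound dilutions (5120-10 µg/mL), 1 h at 37 °C, then centrifuged. Supernatant read at 540 nm. Percent hemolysis calculated relative to RBC-only control (0%) and 0.1% Triton X-100 (100%).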

[6] = test system: Staphylococcus aureus; assay: Antibacterial activity against methicillin-resistant Staphylococcus aureus clinical isolate 1105183 cono7 after 16 to 20 hrs by broth microdilution method; type: functional
Procedure, shortened: (§2)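 CLSI broth microdilution in Mueller-Hinton broth. A 4-6 h culture was diluted to about 10⁶ CFU/mL and mixed 1:1 with compound dilutions prepared at 256 to 0.5 µg/mL from aqueous stocks. Plates were incubated at 37 °C for 16-20 h and read visually for MIC. Each concentration was run in duplicate, and the experiment was repeated at least twice. Vancomycin and meropenem were comparators.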

[7] = test system: Staphylococcus aureus; assay: Antibacterial activity against methicillin-resistant Staphylococcus aureus clinical isolate 20130911034sau after 16 to 20 hrs by broth microdilution method; type: functional; procedure, shortened: as §2
[8] = test system: Staphylococcus aureus; assay: Antibacterial activity against methicillin-resistant Staphylococcus aureus clinical isolate 0831010 after 16 to 20 hrs by broth microdilution method; type: functional; procedure, shortened: as §2
[9] = test system: Staphylococcus aureus; assay: Antibacterial activity against methicillin-resistant Staphylococcus aureus clinical isolate 1104060 after 16 to 20 hrs by broth microdilution method; type: functional; procedure, shortened: as §2
[10] = test system: Staphylococcus aureus; assay: Antibacterial activity against methicillin-resistant Staphylococcus aureus clinical isolate 20131012632sau after 16 to 20 hrs by broth microdilution method; type: functional; procedure, shortened: as §2
[11] = test system: Staphylococcus aureus; assay: Antibacterial activity against methicillin-resistant Staphylococcus aureus clinical isolate 1207007 after 16 to 20 hrs by broth microdilution method; type: functional; procedure, shortened: as §2
[12] = test system: Staphylococcus aureus; assay: Antibacterial activity against methicillin-resistant Staphylococcus aureus clinical isolate 1-may after 16 to 20 hrs by broth microdilution method; type: functional; procedure, shortened: as §2
[13] = test system: Staphylococcus aureus; assay: Antibacterial activity against methicillin-resistant Staphylococcus aureus clinical isolate 0906202 after 16 to 20 hrs by broth microdilution method; type: functional; procedure, shortened: as §2
[14] = test system: Staphylococcus aureus; assay: Antibacterial activity against methicillin-resistant Staphylococcus aureus clinical isolate 1208143 after 16 to 20 hrs by broth microdilution method; type: functional; procedure, shortened: as §2
[15] = test system: Klebsiella pneumoniae; assay: Antibacterial activity against drug-resistant carbapenemase producing Klebsiella pneumoniae clinical isolate KP-14-8 after 16 to 20 hrs by broth microdilution method; type: functional; procedure, shortened: as §2
[16] = test system: Klebsiella pneumoniae; assay: Antibacterial activity against drug-resistant carbapenemase producing Klebsiella pneumoniae clinical isolate KP-13-45 after 16 to 20 hrs by broth microdilution method; type: functional; procedure, shortened: as §2
[17] = test system: Klebsiella pneumoniae; assay: Antibacterial activity against drug-resistant carbapenemase producing Klebsiella pneumoniae clinical isolate KP-14-3 after 16 to 20 hrs by broth microdilution method; type: functional; procedure, shortened: as §2
[18] = test system: Klebsiella pneumoniae; assay: Antibacterial activity against drug-resistant carbapenemase producing Klebsiella pneumoniae clinical isolate KP-14-1 after 16 to 20 hrs by broth microdilution method; type: functional; procedure, shortened: as §2
[19] = test system: Klebsiella pneumoniae; assay: Antibacterial activity against drug-resistant carbapenemase producing Klebsiella pneumoniae clinical isolate KP-14-4 after 16 to 20 hrs by broth microdilution method; type: functional; procedure, shortened: as §2
[20] = test system: Klebsiella pneumoniae; assay: Antibacterial activity against drug-resistant carbapenemase producing Klebsiella pneumoniae clinical isolate KP-13-54 after 16 to 20 hrs by broth microdilution method; type: functional; procedure, shortened: as §2
[21] = test system: Klebsiella pneumoniae; assay: Antibacterial activity against drug-resistant carbapenemase producing Klebsiella pneumoniae clinical isolate KP-14-2 after 16 to 20 hrs by broth microdilution method; type: functional; procedure, shortened: as §2
[22] = test system: Klebsiella pneumoniae; assay: Antibacterial activity against drug-resistant carbapenemase producing Klebsiella pneumoniae clinical isolate EC-13-23 after 16 to 20 hrs by broth microdilution method; type: functional; procedure, shortened: as §2
[23] = test system: Klebsiella pneumoniae; assay: Antibacterial activity against drug-resistant carbapenemase producing Klebsiella pneumoniae clinical isolate KP-14-5 after 16 to 20 hrs by broth microdilution method; type: functional; procedure, shortened: as §2
[24] = test system: Klebsiella pneumoniae; assay: Antibacterial activity against drug-resistant carbapenemase producing Klebsiella pneumoniae clinical isolate KP-13-55 after 16 to 20 hrs by broth microdilution method; type: functional; procedure, shortened: as §2
[25] = test system: Klebsiella pneumoniae; assay: Antibacterial activity against drug-resistant carbapenemase producing Klebsiella pneumoniae clinical isolate KP-14-45 after 16 to 20 hrs by broth microdilution method; type: functional; procedure, shortened: as §2
[26] = test system: Klebsiella pneumoniae; assay: Antibacterial activity against drug-resistant carbapenemase producing Klebsiella pneumoniae clinical isolate KP-14-18 after 16 to 20 hrs by broth microdilution method; type: functional; procedure, shortened: as §2
[27] = test system: Escherichia coli; assay: Antibacterial activity against drug-resistant NDM1 producing Escherichia coli clinical isolate EC-13-49 after 16 to 20 hrs by broth microdilution method; type: functional; procedure, shortened: as §2
[28] = test system: Escherichia coli; assay: Antibacterial activity against drug-resistant NDM1 producing Escherichia coli clinical isolate Ecl-14-58 after 16 to 20 hrs by broth microdilution method; type: functional; procedure, shortened: as §2
[29] = test system: Escherichia coli; assay: Antibacterial activity against drug-resistant NDM1 producing Escherichia coli clinical isolate KP-13-58 after 16 to 20 hrs by broth microdilution method; type: functional; procedure, shortened: as §2
[30] = test system: Escherichia coli; assay: Antibacterial activity against drug-resistant NDM1 producing Escherichia coli clinical isolate Ecl-13-62 after 16 to 20 hrs by broth microdilution method; type: functional; procedure, shortened: as §2
[31] = test system: Escherichia coli; assay: Antibacterial activity against drug-resistant NDM1 producing Escherichia coli clinical isolate EC-14-54 after 16 to 20 hrs by broth microdilution method; type: functional; procedure, shortened: as §2
[32] = test system: Escherichia coli; assay: Antibacterial activity against drug-resistant NDM1 producing Escherichia coli clinical isolate Ecl-14-59 after 16 to 20 hrs by broth microdilution method; type: functional; procedure, shortened: as §2
[33] = test system: Escherichia coli; assay: Antibacterial activity against drug-resistant NDM1 producing Escherichia coli clinical isolate EA-14-61 after 16 to 20 hrs by broth microdilution method; type: functional; procedure, shortened: as §2
[34] = test system: Escherichia coli; assay: Antibacterial activity against drug-resistant NDM1 producing Escherichia coli clinical isolate Ecl-14-56 after 16 to 20 hrs by broth microdilution method; type: functional; procedure, shortened: as §2
[35] = test system: Escherichia coli; assay: Antibacterial activity against drug-resistant NDM1 producing Escherichia coli clinical isolate 1460 after 16 to 20 hrs by broth microdilution method; type: functional; procedure, shortened: as §2
[36] = test system: Escherichia coli; assay: Antibacterial activity against drug-resistant NDM1 producing Escherichia coli clinical isolate SM-15-84 after 16 to 20 hrs by broth microdilution method; type: functional; procedure, shortened: as §2
[37] = test system: Escherichia coli; assay: Antibacterial activity against drug-resistant NDM1 producing Escherichia coli clinical isolate CF-15-61 after 16 to 20 hrs by broth microdilution method; type: functional; procedure, shortened: as §2
[38] = test system: Escherichia coli; assay: Antibacterial activity against drug-resistant NDM1 producing Escherichia coli clinical isolate CF-13-61 after 16 to 20 hrs by broth microdilution method; type: functional; procedure, shortened: as §2
[39] = test system: Staphylococcus aureus; assay: Induction of cytoplasmic membrane depolarization in Staphylococcus aureus ATCC 29213 at 10 to 20 ug/ml measured every 2 mins for 12 mins by DiSC35 dye-based fluorescence assay; type: functional, organism-based
Procedure, shortened: (§3)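 Mid-log cells (~10⁸ CFU/mL) were suspended in PBS (S. aureus) or HEPES/glucose/KCl with EDTA (E. coli). They were preloaded with DiSC3(5) for 30 min (S. aureus) or 40 min (E. coli), and baseline fluorescence was read for 8 min. Compound was added to 20 µg/mL final, and fluorescence (ex 622/em 670 nm) was read every 2 min for 12 min. Water served as control.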

[40] = test system: Escherichia coli; assay: Induction of cytoplasmic membrane depolarization in Escherichia coli ATCC 25922 at 10 to 20 ug/ml measured every 2 mins for 12 mins by DiSC35 dye-based fluorescence assay; type: functional, organism-based; procedure, shortened: as §3
[41] = test system: Staphylococcus aureus; assay: Induction of inner membrane permeabilization in Staphylococcus aureus ATCC 29213 at 10 to 20 ug/ml measured every 2 mins for 12 mins by propidium iodide staining-based fluorescence assay; type: functional, organism-based
Procedure, shortened: (§4)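 Mid-log cells (~10⁸ CFU/mL) were suspended in PBS (S. aureus) or HEPES/glucose/KCl (E. coli). They were preincubated with propidium iodide for 30 min (S. aureus) or 40 min (E. coli), and baseline fluorescence was read for 8 min. Compound was added to 20 µg/mL final, and fluorescence (ex 535/em 617 nm) was read every 2 min for 12 min.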

[42] = test system: Escherichia coli; assay: Induction of inner membrane permeabilization in Escherichia coli ATCC 25922 at 10 to 20 ug/ml measured every 2 mins for 12 mins by propidium iodide staining-based fluorescence assay; type: functional, organism-based; procedure, shortened: as §4

CCCCCCCC[N+](C)(C)CC(=O)Nc1ccc(C(=O)/C=C/c2ccc(Cl)cc2)cc1.[Cl-]
MIC [1]: 2 µg/mL
MIC [2]: 2 µg/mL
MIC [3]: 4 µg/mL
MIC [4]: 8 µg/mL
HC50 at 1 h [5]: > 500 µg/mL
MIC [6]: 1 µg/mL
MIC [7]: 0.5 µg/mL
MIC [8]: 1 µg/mL
MIC [9]: 4 µg/mL
MIC [10]: 2 µg/mL
MIC [11]: 0.5 µg/mL
MIC [12]: 2 µg/mL
MIC [13]: 1 µg/mL
MIC [14]: 2 µg/mL
MIC [15]: 8 µg/mL
MIC [16]: 8 µg/mL
MIC [17]: 8 µg/mL
MIC [18]: 16 µg/mL
MIC [19]: 8 µg/mL
MIC [20]: 8 µg/mL
MIC [21]: 16 µg/mL
MIC [22]: 8 µg/mL
MIC [23]: 8 µg/mL
MIC [24]: 32 µg/mL
MIC [25]: 8 µg/mL
MIC [26]: 16 µg/mL
MIC [27]: 16 µg/mL
MIC [28]: 4 µg/mL
MIC [29]: 4 µg/mL
MIC [30]: 8 µg/mL
MIC [31]: 16 µg/mL
MIC [32]: 8 µg/mL
MIC [33]: 4 µg/mL
MIC [34]: 4 µg/mL
MIC [35]: 8 µg/mL
MIC [36]: 16 µg/mL
MIC [37]: 8 µg/mL
MIC [38]: 8 µg/mL
Activity [39]: Active
Activity [40]: Active
Activity [41]: Active
Activity [42]: Active

CCCCCCCC[N+](C)(C)CC(=O)Nc1ccc(C(=O)/C=C/c2ccc(F)cc2)cc1.[Cl-]
MIC [1]: 2 µg/mL
MIC [2]: 2 µg/mL
MIC [3]: 2 µg/mL
MIC [4]: 4 µg/mL
HC50 at 1 h [5]: 83 µg/mL
MIC [6]: 1 µg/mL
MIC [7]: 0.5 µg/mL
MIC [8]: 0.5 µg/mL
MIC [9]: 8 µg/mL
MIC [10]: 2 µg/mL
MIC [11]: 0.5 µg/mL
MIC [12]: 1 µg/mL
MIC [13]: 4 µg/mL
MIC [14]: 2 µg/mL
MIC [15]: 4 µg/mL
MIC [16]: 4 µg/mL
MIC [17]: 8 µg/mL
MIC [18]: 4 µg/mL
MIC [19]: 4 µg/mL
MIC [20]: 4 µg/mL
MIC [21]: 16 µg/mL
MIC [22]: 2 µg/mL
MIC [23]: 4 µg/mL
MIC [24]: 8 µg/mL
MIC [25]: 8 µg/mL
MIC [26]: 8 µg/mL
MIC [27]: 4 µg/mL
MIC [28]: 4 µg/mL
MIC [29]: 1 µg/mL
MIC [30]: 4 µg/mL
MIC [31]: 16 µg/mL
MIC [32]: 4 µg/mL
MIC [33]: 4 µg/mL
MIC [34]: 16 µg/mL
MIC [35]: 8 µg/mL
MIC [36]: 16 µg/mL
MIC [37]: 4 µg/mL
MIC [38]: 16 µg/mL
Activity [39]: Active
Activity [40]: Active
Activity [41]: Active
Activity [42]: Active
